According to ChEMBL document CHEMBL3414436, “Strong antibacterial properties of anion transporters: a result of depolarization and weakening of the bacterial membrane” (J Med Chem, 2015):
Calls of active or inactive are those of the source. The rule behind the calls is not given here.

Columns and labels:
[1] = Binding affinity to egg yolk phosphotidylcholine liposomes assessed as induction of chloride ion efflux after 250 secs by fluorimetric analysis relative to lipid
In short: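 EYPC LUVs (100 nm extruded) loaded with 2 mM lucigenin, 100 mM NaCl and 10 mM sodium phosphate pH 6.4. Liposomes are suspended in NaNO3 buffer at 37 °C. Transporter in MeOH, at various concentrations, is added at 50 s and Triton X-100 lysis at 300 s. Chloride efflux is read as lucigenin fluorescence (ex 372, em 503 nm). Traces are averaged over triplicates.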

[2] = Induction of nitrate anions efflux in chloroform phase at 1 mM by fluorescence-based U-tube method; format: physicochemical; settings: 1000 µM
In short: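 U-tube: 10 mL chloroform containing 1 mM ionophore separates 5 mL of 0.1 mM aqueous lucigenin (donor arm) from 5 mL water (receiving arm). Lucigenin fluorescence in the receiving phase is monitored at ex 372 and em 503 nm. Neat chloroform serves as control.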

[3] = test system: Escherichia coli; experiment: Antibacterial activity against wild type Escherichia coli DH5alpha measured for 24 hrs; format: functional, DH5[alpha]
In short: (§1)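 Broth microdilution in LB at 37°C. Overnight precultures regrown to OD600 0.5, then diluted to OD600 0.1. Compound added in DMSO, final DMSO max 2.5% (v/v). Plates stirred; OD600 read at 0, 4, 8 and 24 h. MIC taken as lowest concentration with no detectable growth. Triplicates from independent cultures.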

[4] = test system: Escherichia coli; experiment: Antibacterial activity against Escherichia coli SK037 expressing TolC mutant measured for 24 hrs; format: functional; in short: as §1
[5] = test system: Bacillus thuringiensis; experiment: Antibacterial activity against Bacillus thuringiensis HD73 measured for 24 hrs; format: functional
In short: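 Broth microdilution in LB. Overnight 37 °C preculture, regrown to OD600 0.5, diluted to OD600 0.1. Wells hold culture plus compound in DMSO (DMSO max 2.5% v/v final). Incubated at 37 °C with stirring, OD600 read at 0, 4, 8 and 24 h. MIC is the lowest concentration with no detectable growth. Triplicates from independent cultures.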

[6] = test system: Escherichia coli; experiment: Ratio of MIC for wild type Escherichia coli DH5alpha to MIC for Escherichia coli SK037 expressing TolC mutant; format: functional
[7] = test system: Lipid bilayer; experiment: Binding affinity to DPPC liposomes assessed as induction of chloride ion efflux at 35 to 45 degC after 250 secs by fluorimetric analysis; settings: Microsome
In short: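 Lucigenin-loaded (2 mM) DPPC LUVs (100 nm extruded) containing 100 mM NaCl and 10 mM sodium phosphate pH 6.4, external dye removed by gel filtration. Vesicles diluted into 2.5 mL stirred phosphate buffer at 35, 40 or 45°C. Transporter in MeOH added at t = 50 s to 10 mol% relative to lipid; Triton X-100 lysis at 300 s. Fluorescence ex 372/em 503 nm. Average of three runs.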

[8] = test system: Escherichia coli; experiment: Induction of membrane permeabilization in Escherichia coli SK037 expressing TolC mutant at 40 times MIC after 2 hrs by diSC25 dye-based fluorescence assay; format: functional, organism-based
In short: (§2)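 E. coli SK037 grown overnight in LB at 37°C, washed in 5 mM HEPES pH 7.3 with 20 mM glucose and diluted to A600 0.15. diSC25 (1 µM final) equilibrated 1 h at 37°C to a stable baseline. Compound in DMSO added to 0.4 mM or 1 mM final. Fluorescence ex 600/em 660 nm followed ~2 h with stirring at 37°C.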

[9] = test system: Escherichia coli; experiment: Induction of membrane depolarization in Escherichia coli SK037 expressing TolC mutant at 40 times MIC after 2 hrs by diSC25 dye-based fluorescence assay; format: functional, organism-based; in short: as §2
[10] = test system: Escherichia coli; experiment: Antibacterial activity against Escherichia coli SK037 expressing TolC mutant assessed as change in cell morphology and membrane damage after 12 to 24 hrs by field emission scanning electron microscopic analysis; format: functional, organism-based
In short: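 E. coli SK037 grown in LB, washed three times, resuspended in 10 mM PBS pH 7.4 and diluted to A600 1.20 (9 x 10^8 CFU/mL). Cells exposed to 0.04 mM or 0.08 mM compound (added in DMSO) on poly-lysine-coated glass slides at 37°C for 12 h or 24 h. Fixed with 2.5% glutaraldehyde, stained with 1% OsO4, ethanol-dehydrated, critical-point dried, carbon-coated, imaged by field emission SEM.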

[11] = Hemolytic activity in human RBC at 25 uM after 1 hr relative to control; format: ADME, cell-based, Erythrocyte; settings: red blood cells (RBC), read-out: Activity
In short: (§3)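 Human type O erythrocytes are washed in PBS and used at 2% v/v. Two-fold serial dilutions in DMSO are added, then incubated for 1 or 24 h at 37 °C with gentle shaking. After centrifugation at 2000g, hemoglobin release is read as supernatant A405. It is normalized to PBS (0%) and 0.5% Triton X-100 (100%). Mean of three experiments.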

[12] = Hemolytic activity in human RBC at 25 uM after 24 hrs relative to control; format: cell-based, Erythrocyte; settings: red blood cells (RBC), read-out: Activity; in short: as §3
[13] = Escherichia coli, DH5[alpha], 24 h, read-out: MIC
[14] = Escherichia coli, SK037, 24 h, read-out: MIC
[15] = Bacillus thuringiensis, HD73, 24 h, read-out: MIC

SMILES | EC50 [1] | MIC [3, 13] | MIC [4, 14] | MIC [5, 15] | Ratio [6] | further results
C(#Cc1ccc(C[n+]2cn(Cc3cccc(Cn4c[n+](Cc5ccc(C#Cc6ccccc6)cc5)c5ccccc54)n3)c3ccccc32)cc1)c1ccccc1.O=S(=O)([N-]S(=O)(=O)C(F)(F)F)C(F)(F)F.O=S(=O)([N-]S(=O)(=O)C(F)(F)F)C(F)(F)F [listing 1 of 2 here] | 5.6 mol% | 50 µM | 10 µM | 10 µM | 2.5 | Activity [2]: Not Active
C(#Cc1ccc(Cn2c[n+](Cc3ccc(C#Cc4ccccc4)cc3)c3ccccc32)cc1)c1ccccc1.O=S(=O)([N-]S(=O)(=O)C(F)(F)F)C(F)(F)F [listing 1 of 2 here] | 5.8 mol% | > 100 µM | 25 µM | 10 µM | 2.5 | 
C(#Cc1ccc(C[n+]2cn(-c3cccc(-n4c[n+](Cc5ccc(C#Cc6ccccc6)cc5)c5ccccc54)n3)c3ccccc32)cc1)c1ccccc1.O=S(=O)([O-])C(F)(F)F.O=S(=O)([O-])C(F)(F)F | 12 mol% |  |  |  |  | MIC [3]: >100 µM; MIC [5]: 10 µM
C(#Cc1ccc(C[n+]2cn(Cc3cccc(Cn4c[n+](Cc5ccc(C#Cc6ccccc6)cc5)c5ccccc54)n3)c3ccccc32)cc1)c1ccccc1.O=S(=O)([N-]S(=O)(=O)C(F)(F)F)C(F)(F)F.O=S(=O)([N-]S(=O)(=O)C(F)(F)F)C(F)(F)F [listing 2 of 2 here] |  |  |  |  |  | Activity [7]: Active; Activity [8]: Active; Activity [9]: Active
C(#Cc1ccc(C[n+]2cn(-c3cccc(-n4c[n+](Cc5ccc(C#Cc6ccccc6)cc5)c5ccccc54)n3)c3ccccc32)cc1)c1ccccc1.O=S(=O)([N-]S(=O)(=O)C(F)(F)F)C(F)(F)F.O=S(=O)([N-]S(=O)(=O)C(F)(F)F)C(F)(F)F | 6.9 mol% | > 100 µM | > 100 µM | 10 µM |  | 
C(#Cc1ccc(C[n+]2cn(Cc3cccc(Cn4c[n+](Cc5ccc(C#Cc6ccccc6)cc5)c5ccccc54)n3)c3ccccc32)cc1)c1ccccc1 |  |  |  |  |  | Activity [7]: Active; Activity [8]: Active; Activity [9]: Active; Activity [10]: Dose-dependent effect
C(#Cc1ccc(Cn2c[n+](Cc3ccc(C#Cc4ccccc4)cc3)c3ccccc32)cc1)c1ccccc1.O=S(=O)([N-]S(=O)(=O)C(F)(F)F)C(F)(F)F [listing 2 of 2 here] |  |  |  |  |  | Activity [8]: Active
C(#Cc1ccc(Cn2c[n+](Cc3ccc(C#Cc4ccccc4)cc3)c3ccccc32)cc1)c1ccccc1.[Br-] | 14.8 mol% | > 100 µM | > 100 µM | 10 µM |  | 
C(#Cc1ccc(C[n+]2cn(Cc3cccc(Cn4c[n+](Cc5ccc(C#Cc6ccccc6)cc5)c5ccccc54)n3)c3ccccc32)cc1)c1ccccc1.[Br-].[Br-] | 14 mol% |  | 10 µM |  | 10 | Activity [2]: Not Active; MIC [3]: 100 µM; MIC [5]: 10 µM
C(#Cc1ccc(C[n+]2cn(-c3cccc(-n4c[n+](Cc5ccc(C#Cc6ccccc6)cc5)c5ccccc54)n3)c3ccccc32)cc1)c1ccccc1.[Br-].[Br-] | 24 mol% | > 100 µM | > 100 µM | 10 µM |  | 
C(#Cc1ccc(C[n+]2cn(Cc3cccc(Cn4c[n+](Cc5ccc(C#Cc6ccccc6)cc5)c5ccccc54)n3)c3ccccc32)cc1)c1ccccc1.O=S(=O)([O-])C(F)(F)F.O=S(=O)([O-])C(F)(F)F | 0.46 mol% |  |  |  | 2.5 | Activity [2]: Active; MIC [3]: 25 µM; MIC [4]: 10 µM; MIC [5]: 2 µM; hemolysis at 1 h, 25 µM [11]: < 10%; hemolysis at 24 h, 25 µM [12]: 10%
